Source: ChEMBL document CHEMBL1921778, “Rational design and synthesis of aminopiperazinones as β-secretase (BACE) inhibitors” (Bioorg Med Chem Lett, 2011)
Activity calls are given as the source filed them. No cut-off for these calls is given here.

Key:
[1] = Dissociation constant, pKa of the compound; assay type: physicochemical
Beta-secretase 1 [2] = target: T1, Beta-secretase 1 (Homo sapiens, UniProt P56817); assay: Inhibition of human BACE1-mediated amyloid beta TOT secretion in human SKNBE2 cells expressing human APP695 after 18 hrs by sandwich alphalisa assay; assay type: cell-based
Summary of the method: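 SKNBE2 human neuroblastoma cells expressing wild-type hAPP695 exposed to diluted compound for 18 h; secreted AβTOT in medium quantified by sandwich AlphaLISA using biotinylated AbN/25 on streptavidin beads and 4G8 detection antibody.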

Beta-secretase 1 [3] = target: T1, Beta-secretase 1; assay: Inhibition of human BACE1-mediated amyloid beta 42 secretion in human SKNBE2 cells expressing human APP695 after 18 hrs by sandwich alphalisa assay; assay type: cell-based
Beta-secretase 1 [4] = target: T1, Beta-secretase 1; assay: Inhibition of human recombinant BACE1 using fluorescent Mca-Ser-Glu-Val-Asn-Leu-Asp-Ala-Glu-Phe-Lys(Dnp)-OH peptide as substrate after 1 hr by spectroflurorimeter analysis
[5] = Drug uptake in mouse brain at 30 mg/kg, sc after 4 hrs; assay type: ADME, organism-based; parameters: dose 30 mg/kg, route subcutaneous; details: read-out: Drug uptake
Summary of the method: (§1)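 Mice dosed subcutaneously; brain and plasma drug levels measured at 1, 2 and 4 h post-dose, brain in ng/g, plasma in ng/ml.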

[6] = Drug uptake in mouse brain at 30 mg/kg, sc after 2 hrs; assay type: ADME, organism-based; parameters: dose 30 mg/kg, route subcutaneous; details: read-out: Drug uptake; summary of the method: as §1
[7] = Drug uptake in mouse brain at 30 mg/kg, sc after 1 hr; assay type: ADME, organism-based; parameters: dose 30 mg/kg, route subcutaneous; details: read-out: Drug uptake; summary of the method: as §1
[8] = Plasma concentration in mouse at 30 mg/kg, sc after 2 hrs; assay type: ADME, organism-based; parameters: dose 30 mg/kg, route subcutaneous; summary of the method: as §1
Mus musculus [9] = assay: Antialzheimer activity in CD1 mouse brain assessed as reduction of amyloid beta TOT production at 30 mg/kg, sc after 1 hr using fluorogenic peroxidase as substrate by ELISA; assay type: functional; parameters: scale not given: the % may be the effect or the level left; details: route subcutaneous
Summary of the method: (§2)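 Male CD1 mice (22-28 g), fasted overnight, given single subcutaneous dose in 20% hydroxypropyl β-cyclodextrin; vehicle/untreated controls. Soluble AβTOT by sandwich ELISA (capture JRF/rAb/2, biotinylated 4G8), Aβ1-40 standards 10000–0.3 pg/ml, overnight 4 °C, QuantaBlu fluorogenic read-out.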

[10] = Plasma concentration in mouse at 30 mg/kg, sc after 1 hr; assay type: ADME, organism-based; parameters: dose 30 mg/kg, route subcutaneous; summary of the method: as §1
[11] = Plasma concentration in mouse at 30 mg/kg, sc after 4 hrs; assay type: ADME, organism-based; parameters: dose 30 mg/kg, route subcutaneous; summary of the method: as §1
[12] = Plasma concentration in mouse at 60 mg/kg, sc after 4 hrs; assay type: ADME, organism-based; parameters: dose 60 mg/kg, route subcutaneous; summary of the method: as §1
[13] = Drug uptake in mouse brain at 60 mg/kg, sc after 2 hrs; assay type: ADME, organism-based; parameters: dose 60 mg/kg, route subcutaneous; details: read-out: Drug uptake; summary of the method: as §1
[14] = Plasma concentration in mouse at 60 mg/kg, sc after 2 hrs; assay type: ADME, organism-based; parameters: dose 60 mg/kg, route subcutaneous; summary of the method: as §1
[15] = Drug uptake in mouse brain at 60 mg/kg, sc after 4 hrs; assay type: ADME, organism-based; parameters: dose 60 mg/kg, route subcutaneous; details: read-out: Drug uptake; summary of the method: as §1
Mus musculus [16] = assay: Antialzheimer activity in CD1 mouse brain assessed as reduction of amyloid beta TOT production at 60 mg/kg, sc after 1 hr using fluorogenic peroxidase as substrate by ELISA; assay type: functional; parameters: scale not given: the % may be the effect or the level left; details: route subcutaneous; summary of the method: as §2
Mus musculus [17] = assay: Antialzheimer activity in CD1 mouse brain assessed as reduction of amyloid beta TOT production at 60 mg/kg, sc after 4 hrs using fluorogenic peroxidase as substrate by ELISA; assay type: functional; parameters: scale not given: the % may be the effect or the level left; details: route subcutaneous; summary of the method: as §2
[18] = Drug uptake in mouse brain at 60 mg/kg, sc after 1 hr; assay type: ADME, organism-based; parameters: dose 60 mg/kg, route subcutaneous; details: read-out: Drug uptake; summary of the method: as §1
[19] = Plasma concentration in mouse at 60 mg/kg, sc after 1 hr; assay type: ADME, organism-based; parameters: dose 60 mg/kg, route subcutaneous; summary of the method: as §1
Mus musculus [20] = assay: Antialzheimer activity in CD1 mouse brain assessed as reduction of amyloid beta TOT production at 60 mg/kg, sc after 2 hrs using fluorogenic peroxidase as substrate by ELISA; assay type: functional; parameters: scale not given: the % may be the effect or the level left; details: route subcutaneous; summary of the method: as §2
Mus musculus [21] = assay: Antialzheimer activity in CD1 mouse brain assessed as reduction of amyloid beta TOT production at 30 mg/kg, sc after 2 hrs using fluorogenic peroxidase as substrate by ELISA; assay type: functional, organism-based; parameters: dose 30 mg/kg; summary of the method: as §2
Mus musculus [22] = assay: Antialzheimer activity in CD1 mouse brain assessed as reduction of amyloid beta TOT production at 30 mg/kg, sc after 4 hrs using fluorogenic peroxidase as substrate by ELISA; assay type: functional, organism-based; parameters: dose 30 mg/kg; summary of the method: as §2

T1 sequence (P56817 whole entry): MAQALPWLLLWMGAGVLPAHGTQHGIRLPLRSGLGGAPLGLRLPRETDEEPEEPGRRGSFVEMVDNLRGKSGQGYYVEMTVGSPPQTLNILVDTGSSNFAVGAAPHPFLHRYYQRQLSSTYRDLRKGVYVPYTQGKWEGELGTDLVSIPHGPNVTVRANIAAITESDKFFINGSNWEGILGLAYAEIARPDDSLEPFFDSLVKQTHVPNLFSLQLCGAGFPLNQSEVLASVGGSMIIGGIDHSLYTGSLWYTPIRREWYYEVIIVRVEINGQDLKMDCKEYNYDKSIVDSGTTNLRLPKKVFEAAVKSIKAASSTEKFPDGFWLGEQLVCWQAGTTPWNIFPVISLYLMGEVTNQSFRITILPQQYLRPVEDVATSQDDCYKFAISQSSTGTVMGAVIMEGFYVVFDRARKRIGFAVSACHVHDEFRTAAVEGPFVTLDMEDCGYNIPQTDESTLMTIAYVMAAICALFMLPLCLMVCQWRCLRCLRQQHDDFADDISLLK

| SMILES | pKa [1] | IC50 (Beta-secretase 1 [2]) [nM] | IC50 (Beta-secretase 1 [3]) [nM] | IC50 (Beta-secretase 1 [4]) [nM] | further results |
| --- | --- | --- | --- | --- | --- |
| CN1CC(N)=N[C@@](C)(c2cccc(NC(=O)c3ccc(Cl)cn3)c2)C1=O | < 8 |  |  |  |  |
| CN1CC(N)=NC(C)(c2cccc(NC(=O)c3ccc(C(F)(F)F)cn3)c2)C1=O (stereo not given) | < 8 | 79 | 68 | 1380 |  |
| CN1CC(C)(c2cccc(NC(=O)c3ccc(Cl)cn3)c2)N=C(N)C1=O (racemic) [listing 1 of 2 here] |  | 107 | 115 | 550 | concentration at 4 h [5]: 20.5 ng/g; concentration at 2 h [6]: 157 ng/g; concentration at 1 h [7]: 614 ng/g; concentration at 2 h [8]: 461 ng/mL; Activity (Mus musculus [9]): 34%; concentration at 1 h [10]: 993 ng/mL; concentration at 4 h [11]: 200 ng/mL |
| CN1CC(N)=NC(C)(c2cccc(NC(=O)c3ccc(Cl)cn3)c2)C1=O (racemic) | 7.8 |  |  |  | concentration at 4 h [5]: 90 ng/g; concentration at 2 h [6]: 123 ng/g; concentration at 1 h [7]: 184 ng/g; concentration at 2 h [8]: 1710 ng/mL; concentration at 1 h [10]: 4630 ng/mL; concentration at 4 h [11]: 439 ng/mL |
| CN1CC(C)(c2cccc(NC(=O)c3ccc(Cl)cn3)c2)N=C(N)C1=O (single isomer, unassigned; enantiomer 1) | 7.6 | > 10000 | > 10000 | > 30000 |  |
| CN1CC(C)(c2cc(NC(=O)c3ccc(Cl)cn3)ccc2F)N=C(N)C1=O (single isomer, unassigned; enantiomer 2) |  |  |  |  | concentration at 4 h [12]: 270 ng/mL; concentration at 2 h [13]: 3340 ng/g; concentration at 2 h [14]: 2460 ng/mL; concentration at 4 h [15]: 347 ng/g; Activity (Mus musculus [16]): 48%; Activity (Mus musculus [17]): 73%; concentration at 1 h [18]: 8080 ng/g; concentration at 1 h [19]: 7140 ng/mL; Activity (Mus musculus [20]): 67% |
| CN1CC(C)(c2cccc(NC(=O)c3ccc(Cl)cn3)c2)N=C(N)C1=O (racemic) [listing 2 of 2 here] |  |  |  |  | Activity (Mus musculus [21]): inactive; Activity (Mus musculus [22]): inactive |
| CN1CC(N)=N[C@](C)(c2cccc(NC(=O)c3ccc(Cl)cn3)c2)C1=O | < 8 |  |  |  |  |
| CN1CC(N)=NC(C)(c2cccc(NC(=O)c3ccc(C#N)cn3)c2)C1=O (stereo not given) | < 8 | 151 | 186 | 813 |  |
| Cc1cnc(C(=O)Nc2cccc(C3(C)N=C(N)CN(C)C3=O)c2)cn1 (stereo not given) | < 8 | 1150 | 1260 | 7080 |  |
| CN1CC(C)(c2cc(NC(=O)c3ccc(Cl)cn3)ccc2F)N=C(N)C1=O (single isomer, unassigned; enantiomer 1) | < 8 |  |  |  |  |
| CN1CC(C)(c2cccc(NC(=O)c3ccc(Cl)cn3)c2)N=C(N)C1=O (single isomer, unassigned; enantiomer 2) |  | 85 | 83 | 295 |  |
